The values that follow come from ChEMBL document CHEMBL3393011, “Magnolol Inhibits RANKL-induced osteoclast differentiation of raw 264.7 macrophages through heme oxygenase-1-dependent inhibition of NFATc1 expression” (J Nat Prod, 2015).

In series [1] the test system is RAW264.7. Description: Cytotoxicity against mouse RAW264.7 cells assessed as cell viability at 5 to 20 uM after 24 hrs by MTT assay. The series is classed as cell-based. The note with it: raw264.7, 24 h. The method in brief: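 Cells grown in DMEM with 10% heat-inactivated FBS. Exposure to compound or 0.1% DMSO vehicle for 24 h. MTT added 1 h at 37 °C, formazan dissolved in DMSO and read at 570 nm.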

The test system of series [2] is RAW264.7. The series is described as follows: Antiosteoclast activity in mouse RAW264.7 cells assessed as reduction of RANKL-induced osteoclasts differentiation by measuring TRAP positive multinucleated cells after 5 days. It is filed as functional, cell-based. The method in brief:
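Cells seeded 24 h, then 5 days in α-MEM with 10% FBS, RANKL 50 ng/mL and test compound. Cells fixed in 10% formalin 10 min and TRAP-stained. Multinucleated TRAP+ cells with three or more nuclei counted by light microscopy; mean ± SD, n = 5.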

Series [3] concerns RAW264.7. Description: Inhibition of RANKL-stimulated JNK phosphorylation in mouse RAW264.7 cells at 20 uM by Western blotting analysis. It is filed as cell-based. The method in brief: (§1)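 Compound added 2 h before RANKL, followed by 15 min further incubation. Total cell lysates blotted on 12% SDS-PAGE for total and phosphorylated MAPKs, with milk block, primary overnight at 4 °C, HRP secondary, chemiluminescence and densitometry. At least three independent experiments.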
On the technique in general: In western blotting, separated proteins are transferred to a membrane and probed.

The subject of series [4] is RAW264.7. Description: Inhibition of RANKL-stimulated ERK phosphorylation in mouse RAW264.7 cells at 20 uM by Western blotting analysis. The series is classed as cell-based. In short, it runs like this: as §1
The target of series [5] is MAP kinase p38 (Mus musculus) (UniProt P47811+O08911+Q9WUI1+Q9Z1B7). The series is described as follows: Inhibition of RANKL-stimulated p38 MAPK phosphorylation in mouse RAW264.7 cells at 20 uM by Western blotting analysis. It is filed as cell-based. In short, it runs like this:
as §1

Series [6] deals with RAW264.7. Description: Induction of nuclear accumulation of Nrf2 in RANKL-induced mouse RAW264.7 cells up to 20 uM after 3 hrs by Western blot analysis. The series is classed as functional, cell-based. The method in brief:
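Nuclear protein extracted with hypotonic then hypertonic (420 mM NaCl) buffers after 3 h RANKL 50 ng/mL with compound. Samples run on 12% SDS-PAGE and immunoblotted; at least three independent experiments.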

The test system of series [7] is RAW264.7. Description: Antiosteoclast activity in mouse RAW264.7 cells assessed as reduction of RANKL-induced osteoclasts differentiation by measuring TRAP positive multinucleated cells after 5 days in presence of tin protoporphyrin 9 (SnPP). It is filed as functional, cell-based. In short, it runs like this:
(§2)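 RANKL 50 ng/mL for 5 days in α-MEM with 10% FBS after 24 h seeding; SnPP 10 μM with test compound. TRAP+ multinucleated cells (≥3 nuclei) counted after formalin fixation and staining. TRAP activity: fixed cells in 50 mM citrate pH 4.6, 10 mM tartrate, 5 mM pNPP for 1 h, stopped with 0.1 N NaOH, A410, as % of RANKL-alone.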

In series [8] the test system is RAW264.7. Description: Antiosteoclast activity in mouse RAW264.7 cells assessed as reduction of RANKL-induced osteoclasts differentiation by measuring TRAP activity after 5 days in presence of tin protoporphyrin 9 (SnPP). The series is classed as functional, cell-based. The method in brief: as §2
Series [9] has as its system RAW264.7. Description: Inhibition of NFATc1 expression in RANKL-induced mouse RAW264.7 cells at 20 uM after 24 hrs by immunofluorescence staining. It is filed as functional, cell-based. The method in brief: (§3)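 Compound 20 μM, alone or with SnPP 10 μM, plus RANKL 50 ng/mL for 24 h. Nuclear NFATc1 by western blot of nuclear extracts, and by immunofluorescence: methanol-fixed cells, 4% BSA block, anti-NFATc1 1:100 overnight at 4 °C, FITC secondary, DAPI counterstain. n = 5.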

The test system of series [10] is RAW264.7. The series is described as follows: Inhibition of NFATc1 expression in RANKL-induced mouse RAW264.7 cells at 20 uM after 24 hrs by immunofluorescence staining in presence of tin protoporphyrin 9 (SnPP). It is filed as functional, cell-based. The method in brief:
as §3

In series [11] the test system is RAW264.7. Description: Inhibition of MMP9 activity in RANKL-induced mouse RAW264.7 cells at 20 uM after 5 days by gelatin zymography.
Series [12] has as its system RAW264.7. Description: Induction of HO-1 protein expression in RANKL-induced mouse RAW264.7 cells up to 20 uM after 48 hrs by Western blot analysis.
Series [13] has as its system RAW264.7. Description: Inhibition of RANKL-induced H2O2 production in mouse RAW264.7 cells pretreated for 2 hrs before RANKL stimulation for 10 mins.
For series [14], the system named is RAW264.7. The series is described as follows: Inhibition of RANKL-induced superoxide anion production in mouse RAW264.7 cells pretreated for 2 hrs before RANKL stimulation for 10 mins.
Series [15] has as its system RAW264.7. The series is described as follows: Inhibition of MMP9 activity in RANKL-induced mouse RAW264.7 cells at 20 uM after 5 days by gelatin zymography in presence of tin protoporphyrin 9 (SnPP).

Molecules are shown by their SMILES. Activity calls are given as the source filed them. The rule behind the calls is not given here.

`C=CCc1ccc(O)c(-c2cc(CC=C)ccc2O)c1` [MAGNOLOL]: the Activity result in the series on RAW264.7 [1] was “Non-toxic”; in the series with RAW264.7 [2], “Dose-dependent effect”. Also, the inhibition entry (in the series with RAW264.7 [3]; with RAW264.7 [4]; in series [5]; with RAW264.7 [9]; with RAW264.7 [11]) was “Active” throughout. Moreover, the result with RAW264.7 [6] and with RAW264.7 [12] was Active. Also, the outcome with RAW264.7 [7] and in the series on RAW264.7 [8] was inactive. Further, the inhibition result with RAW264.7 [10] and with RAW264.7 [15] was “inactive” in each case. Besides, the inhibition entry with RAW264.7 [13] and with RAW264.7 [14] was “Dose-dependent effect” throughout.
